Hits are enriched below; roughly 4.8% of the tested compounds scored in any of these assays.
NALP3 yeast inh: blocks the NALP3 inflammasome reconstituted in yeast | AID 2825 | Yeast reconstituted NLRP3/ASC/caspase-1, beta-gal luminescence, 24 h | inhibition, % at 10 µM | 330,000 tested, 0.39% active;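 active means inhibition of 50% or more; inactive means inhibition below 50%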;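 further: plate controls were induced DMSO wells for no effect and uninduced yeast grown without galactose for full effect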
ATG4B inh: inhibitors of human ATG4B cysteine protease; inhibition, % at 8.33 µM; Q9Y4P1; 340,000 tested, 0.51% active; ATG4B cleavage of LC3-PLA2, NBD-HPC fluorescence, 1 h; AID 504462; in the data active means inhibition above about 40%
UCH37 inh: blocks the human deubiquitinase UCH37. AID 588478. 330,000 tested, 0.33% active. purified proteasome/UCH37, Ub-AMC cleavage fluorescence. inhibition, % (test concentration not listed). Q9Y5K5;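 active means mean inhibition over replicate wells above about 20%, limit read from the data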;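 further: 0% = compound-free wells with enzyme and 100% = wells lacking proteasome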
Target sequence (Q9Y5K5 whole entry, looked up): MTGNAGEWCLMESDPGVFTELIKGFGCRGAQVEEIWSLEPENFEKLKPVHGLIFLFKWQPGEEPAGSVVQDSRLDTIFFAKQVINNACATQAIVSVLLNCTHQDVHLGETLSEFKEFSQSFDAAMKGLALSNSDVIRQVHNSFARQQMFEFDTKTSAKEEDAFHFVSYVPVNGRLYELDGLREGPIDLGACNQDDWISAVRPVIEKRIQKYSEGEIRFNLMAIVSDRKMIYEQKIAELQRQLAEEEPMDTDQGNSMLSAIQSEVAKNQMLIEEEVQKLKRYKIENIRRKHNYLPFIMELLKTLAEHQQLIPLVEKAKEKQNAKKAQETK
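Reagent: Ub-AMC substrate; assay system: Proteasome-associated human UCH37 deubiquitinase; controls: no-proteasome and no-compound wells; read-out: % inhibition of Ub-AMC cleavage fluorescence; timing: 30 min preincubation with enzyme, 25 min cleavage at room temperature; signal: AMC fluorescence from Ub-AMC cleavage, excitation 355 nm, emission 460 nm; buffer or medium: Tris-HCl pH 7.4 plus ovalbumin, ATP-MgCl2, DTT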
NALP1 inh: blocks the NALP1 inflammasome reconstituted in yeast; S. cerevisiae NALP1/ASC/caspase-1 growth, X-gal OD620, 72 h; inhibition, % at 10 µM; 280,000 tested, 0.61% active; in the data active means inhibition mostly above about 24%, no sharp cut-off; inactive means mostly below about 32%
Calb FLC: affects C. albicans growth with fluconazole | C. albicans CaCi-2 + fluconazole, Alamar Blue growth, 48 h | growth inhibition, % (concentration not given with the values) | 300,000 tested, 0.57% active | AID 1979;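 active means growth inhibition above about 58% in most replicates, limit read from the data, passing the limit was not always enough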;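 further: all wells also contain fluconazole at 8 µg/ml as a sub-toxic cotreatment; 0% = median of DMSO wells and 100% = median of geldanamycin control wells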
ALR H2O2 inh: human ALR oxidase inhibition via reduced H2O2. P55789. purified ALR, DTT oxidation, H2O2 HRP-luminol luminescence. inhibition, % (concentration not given with the values). 290,000 tested, 3.8% active. AID 485317;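 active means mean replicate inhibition above about 79%, with every replicate also reaching it, limit read from the data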
Target sequence (P55789 whole entry, looked up): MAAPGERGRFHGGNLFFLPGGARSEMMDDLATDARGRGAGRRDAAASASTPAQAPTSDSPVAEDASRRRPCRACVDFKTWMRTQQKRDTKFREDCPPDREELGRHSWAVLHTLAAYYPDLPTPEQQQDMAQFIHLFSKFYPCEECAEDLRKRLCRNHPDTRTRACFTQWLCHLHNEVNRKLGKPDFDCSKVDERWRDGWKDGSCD
Active calls of the source: *; . = not tested or not shown.

SMILES	NALP3 yeast inh	ATG4B inh	UCH37 inh	NALP1 inh	Calb FLC	ALR H2O2 inh
O=C(CC(SCCO)c1ccc2c(c1)OCO2)c1ccco1 (configuration not stated)	7.2	-7.4	-4.1	-9.8	3.3	97.4*
CCOC(=O)N1CCC(NC(=O)CSCc2nc(-c3cccc(OC)c3)oc2C)CC1	11.0	-10.4	0.8	.	13.5	99.2*
COc1ccccc1-c1c(-c2ccc(O)cc2O)n[nH]c1C(F)(F)F	12.5	-7.5	0.1	-6.9	-6.7	96.6*
CC(C)OP(=O)(OC(C)C)C(O)c1ccc(N(C)C)cc1 (configuration not stated)	15.8	18.5	6.4	-9.1	2.2	97.3*
COC(=O)c1c(C)[nH]c(C(=O)N2CCN(c3ccc(OC)cc3)CC2)c1C	.	.	.	-16.9	11.3	95.6*
COc1cc(/C=C2\C(=O)NN(c3ccccc3)C2=O)cc([N+](=O)[O-])c1O	-62.3	0.2	20.9*	-5.0	108.6*	98.0*
O=C1ON=C(c2ccc([N+](=O)[O-])cc2)/C1=C/c1ccccc1O	1.8	2.7	2.7	7.6	3.9	98.3*
Cc1ccc(NC(=O)CSCCc2ccccn2)nc1	-0.6	-13.3	0.3	18.0	-1.5	97.4*
Cc1ccc(OCC(=O)NN=Cc2cn(C)c3ccccc23)cc1	.	.	4.8	.	.	.
CC(=NNC(=O)c1cc(Br)ccc1O)c1cccc(NC(=O)c2ccccc2F)c1	.	.	-3.1	.	.	.
Cc1cc(-c2c(C)[nH]n(-c3ccccc3)c2=O)n[nH]1	16.5	4.1	4.3	5.5	-14.0	81.1*
Cc1ccc(C=NNC(=O)C(C)NC(=O)c2ccccc2)cc1 (configuration not stated)	.	.	4.8	.	.	.
Cc1ccc(C=NNC(=O)c2c(C)nc3ccc(Br)cn23)cc1	.	.	2.3	.	.	.
O=C(NCc1n[nH]c(=S)n1-c1ccc(F)cc1)c1ccc(S(=O)(=O)N2CCCC2)cc1	-3.5	-13.4	3.4	22.5	0.7	30.9
CCC(=O)NC(c1ccc(Cl)cc1Cl)c1ccc2cccnc2c1O (configuration not stated)	9.7	-1.7	.	9.4	106.7*	-3.2
COc1nc(NCC(C)C)nc(Oc2ccc(=O)n(-c3ccccc3)n2)n1	-6.7	-0.1	1.4	0.0	-2.5	78.5*
COc1cc(C=NNC(N)=O)cc(Br)c1OCc1ccc(C)cc1	.	.	1.0	.	.	.
CCOC(=O)c1c(C)nc2ccccc2c1-c1ccccc1	40.9	17.0	2.3	36.6	2.8	-6.2
O=C(/C=C/c1ccc[nH]1)c1ccccc1	8.7	2.6	4.5	-45.7	1.5	97.5*
Cc1cc(-c2ccccc2)cc(=O)[nH]1	.	-5.8	.	.	.	.
CCOC(=O)NN=C(CCC(=O)O)c1cccs1	.	.	4.0	.	.	.
CC(=NNc1nccnc1Cl)c1ccc([N+](=O)[O-])cc1	.	.	4.2	.	.	.
CC(=O)Nc1ccc(NC2CCCCC2NS(=O)(=O)c2ccccc2)cc1 (configuration not stated)	-0.7	0.2	1.7	0.1	26.3	98.9*
CCCCCC(=O)N/N=C/c1cc(Br)c(O)c(OC)c1	22.0	-3.5	.	19.4	-0.3	99.3*
O=C(Nc1ccc(O)cc1)c1ccc(C(=O)c2ccccc2)o1	8.1	-6.5	3.6	11.8	-10.4	96.8*
SMILES	NALP3 yeast inh	ATG4B inh	UCH37 inh	NALP1 inh	Calb FLC	ALR H2O2 inh
Cc1[nH]n(-c2ccccc2)c(=O)c1C(c1cccc([N+](=O)[O-])c1)c1c(C)[nH]n(-c2ccccc2)c1=O	-32.8	1.0	4.2	5.3	-8.9	-0.9
COCCNC(=S)NN=Cc1ccc2c(c1)OCCO2	.	.	13.1	.	.	.
Cc1cc(C)nc(NCC(O)CNc2ccccc2C)n1 (configuration not stated)	3.2	-10.6	5.1	2.3	37.1	98.4*
CC(C)(C)c1ccc(C2=CSC3=NCCN23)cc1	21.4	0.5	3.9	-21.7	0.7	.
O=S(=O)(CC(CN1CCCCC1)N1CCCCC1)c1ccc2ccccc2c1 (configuration not stated)	.	-1.7	2.7	54.9*	-3.8	.
CCSc1nnc(NC(=O)c2cccc(S(=O)(=O)N(C)c3ccccc3)c2)s1	18.1	-9.8	0.1	42.3	-1.4	94.2*
COc1ccccc1C(=O)N1CCN=C1SC	0.2	-1.4	4.4	-6.3	-11.9	-12.9
COc1c(Br)cc(Br)cc1C=Nn1c(C)nnc1C	.	.	3.6	.	.	.
Cc1ccc(N2CCN(S(=O)(=O)c3nnc(NC(=O)c4ccco4)s3)CC2)cc1	9.5	2.3	4.3	0.7	-8.4	97.1*
Cc1ccc(C2SCC(=O)N2Cc2ccccc2)cc1 (configuration not stated)	0.3	-0.4	0.5	3.7	-7.1	3.5
COc1ccc(N2CCN(CC(=O)NC(C)c3ccccc3)CC2)cc1 (configuration not stated)	11.1	5.6	1.7	22.2	6.2	95.1*
O=C(COC(=O)c1ccc([N+](=O)[O-])o1)NCCCc1ccccc1	4.8	-18.8	20.1*	.	.	-14.3
O=C(O)/C=C/c1cn(Cc2ccccc2)nc1-c1ccc(Cl)cc1	0.3	-0.9	3.2	-17.8	28.8	94.7*
N#Cc1ccc(-c2ccc(C3Nc4ccccc4C(=O)N3O)o2)cc1 (configuration not stated)	3.5	6.2	-8.2	.	.	25.6
CC(=NNC(=O)CC#N)c1ccc(Oc2ccccc2)cc1	.	.	-2.2	.	.	.
COc1ccc(N2CCN(C(=O)C3CC(O)CN3S(=O)(=O)c3ccc([N+](=O)[O-])cc3)CC2)cc1 (configuration not stated)	9.7	-8.5	5.9	24.3	7.3	84.2*
CN1/C(=C/c2cccc[n+]2C)Sc2ccccc21	4.6	0.7	12.1	13.8	42.7	31.8
COc1ccc(C=NNC(=O)CCn2cnc(-c3ccccc3)c2-c2ccccc2)cc1OC	.	.	3.5	.	.	.
CCn1c(N)c(C(=O)NCCOC)sc1=S	6.8	-9.4	8.3	-6.2	-7.1	99.8*
COc1ccc(C2Nc3ccccc3C(=O)N2NC(C)=O)cc1OC (configuration not stated)	12.4	-1.2	-311.8	-12.8	3.0	-29.9
Cc1cc(C)c(C(=O)N2CCCC(Nc3ccc(F)cc3)C2)o1 (configuration not stated)	1.7	2.9	-2.4	-10.6	-5.4	98.8*
Cc1cccc(C(=O)Nc2ccc(C(=O)NN=Cc3ccc(C)o3)cc2)c1	.	.	1.9	.	.	.
COc1ccc(O)c(C=NN=Cc2cccc([N+](=O)[O-])c2)c1	.	.	3.1	.	.	.
COc1cc(/C=C2\SC(=O)N(Cc3ccc(F)cc3)C2=O)cc([N+](=O)[O-])c1O	14.2	11.2	19.7	1.3	24.4	.
CN(CC(=O)Nc1cccc2ccccc12)C(=O)c1ccc(NC(=O)CC#N)cc1	1.5	-6.2	0.8	.	.	93.6*
Cc1cccc(N2CCC(N=CN(C)C)=N2)c1	6.5	-2.9	4.6	5.2	4.6	99.2*

High-throughput results deposited in PubChem BioAssay by several laboratories.
